First the molecules themselves.
B1: tRNA (parent)
chain: GUUCCGUUGGCGUAAUGGUAACGCGUCUCCCUCCUAAGGAGAAGACUGCGGGUUCGAGUCCCGUACGGAACG

Variants at the floor of the assay were thinned out.

The variants in this series derive from B1. Description: yeast fitness relative to wild type (ratio to wild type); higher = fitter; tRNA-Arg(CCU), competitive growth, 37 C, YPD. An outline of the steps:
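Variants of the tRNA-Arg(CCU) gene, chemically synthesised with a 3% per-site mutation rate at 69 sites, were placed at the native genomic locus in Saccharomyces cerevisiae. The pooled strains were competed in YPD at 37°C for 24 hours in six parallel replicates. Gene amplicons from the start population and from each end population were read by 100-nucleotide paired-end sequencing. Darwinian fitness relative to wild type came from changes in genotype frequencies; genotypes needed ≥ 100 starting reads, and estimates < 0.5 were set to 0.5.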
For GUUGCGUUGGCGUAAUGGUAACGCGUCUACCUCCUAAGGAGAAGACUGCGGGUUCGCGUCCCGUACGGAACG, the yeast fitness was 0.717.
Under GUUGCGUUGGCGUAAUGGUAAUGCGUCUCCCUCCUAAGGAGAAGACUGAGGGUUCGAGUCCCGUACGGAACG stands at most 0.5; under GUUGCGUUGGUGUAAUGGUAACGCGUCUCCCUCCUAAGGAGAAGACUGCGGGUUCGAGUCCCGUACGGUACG, 0.539; under GUUGCGUUGGCGUAAUGGUAACGAGUCUCCCUCCUAAGGAGAAGAUUGCGGGUUCGAGUACCGUACGGAACG, 0.521.
Under GUUGCGUUGGAGUAAUGGUAACGCGUCUCGCUCCUAAGGAGAAGACUGCGGGUUCGAGUCCCGUACAGAACG stands at most 0.5; under GUUGCGUUGGUGUAAUGGUAACGCGUCUCCCUCCUGAGGAGAAGACUGCGGGUUCGAGUCCCAUACGGAACG, at most 0.5.
With GUUGCGUUGGCGUAAUGGUAACGUGUCUCCCUCCUAAGGUGCAGUCUGCGGGUUCGAGUCCCGUACGGAACG, the yeast fitness is at most 0.5.
Consider GUUGCGUUGGCGUAAUGGUAAGGUGUCUUGCUCCUAAGGAGAAGACUGCGGGUUCGAGUCCCGUACGGAACG, for which the yeast fitness was at most 0.5.
As for GUUGCGUUGGCGUAAUGGUAACGCGUUUCCCUCCUAAGGACAAGACUGCGGGUUCGAGUCCCGUACGGAACG, the yeast fitness was at most 0.5.
Under GUUGCGUUGGCGUAAUGGUAACGCGUCUGCCUCCUAAGGAGAAGACUGCGGGUUCGAGUCCCGUACGGAACG stands 0.69; under GUUGCGUUGGUGUAAUGGUAAGGCGUCUCCCUCCUAAGGUGAGGACUGCGGGCUCGAGUCCCGUACGGAGCG, at most 0.5; under GUUGCGUUGGAGUAAUGGUAACGCGUCUCCCUCCAAAGGAGAAGACUGUGGGUUCGAGGCCCGUACUGAACG, 0.554.
For GUUGCGUUGGCGUAAUGGUAACGUGUCUCCCCCCUAAGGAGAAGACUGAGGGUUCGUGUCCCGUAUGCAACG the value was at most 0.5; for GUUGCGUUGGCGUAAUGGUAACGCGUCUGCCUCCUAAGGAGAAGACUGCGGGUUCGCGUCCCGUACGGAACG, 0.612; for GUUGCGUUGGCGUAAUGGUAACGAGUCUCCCUCAUAAGGAGAAGACCGCGGGUUCGAGUCCCGUACGGAACG, at most 0.5.
Under GUUGCGUUGGUGUAAUGGAAACGCGUCUCCCACCUAUGGAGAAGACUGCGGGUUCGAGUCCCGUACGGAACG stands at most 0.5.
Take GUUGUGUUGGCGUAAUGGUAACGCGUCUCCCUCCUAAGGAGAAGACUGAGGGUUCGAGUCCCGUACGGAACG: the yeast fitness was at most 0.5.
As for GUUGUGUUGGCGUAAUGGUAACGCGUCUCCCUCCUAAGGAGAAGACAGCGGGUUUGCGUCCCGUACGGAACG, the yeast fitness was at most 0.5.
Turning to GUUGCGUUGGCGUAAUGGUAACGCGUCUACCUCCUAAGGAGAAGACUGCAGGUUCGAGUCCCGUACGGAACG, the yeast fitness is at most 0.5.
Consider GUUGCGUUGGCGUAAUGGUAACGCGUAUCCCUCCUAAGGAGAUGACUGCGGGUUCGAGUCCCGUACGGAACG, for which the yeast fitness is at most 0.5.
In the case of GUUGCGUUGGCGUAAUGGUAACGUGUCUCCCUCCCAAGGAGAAGACUGCGGGUUCGAGUCCCGUAUGGAACG, the yeast fitness is 0.559.
In the case of GUUGCGUUGGCGUAAUGGUAAGGCGUCUACCUCCUAAGGAGAAGACUGCGGGUUCGAGUCCCGUACGGAACG, the yeast fitness was at most 0.5.
Regarding GUUGUGUUGGCGUAAUGGUAACGCGUCUCCCUCCUAAGGAGAACACUGCGGGUUCGAGUCCCGUACGGAACG, the yeast fitness was at most 0.5.
Take GUUGCGUUGGCGUAAUGGUAACGAGUCUCCCUCCUAAGGAGGAGACUGCGGGUUCGAGUCCCGUACGGAACG: the yeast fitness was at most 0.5.
With GUUGCGUUGGCGUAAUGGUAACGCGUAUCCCGCCUAAGUACAAGACUGCGGGUUCGAGUCCCGUAGGGAACG, the yeast fitness is at most 0.5.
With GUUGCGUUGGCGUAAUGGUAACGUGUCUCCCUGCUAAGGAGAAGACUAUGGGUUCGAGUCCCGUACGGAACG, the yeast fitness was at most 0.5.
For GUUGUGUUGGCGUAAUGGUAAGGCGUCUCCCUCCUAAGGAGAAGACUGCGGGUUCGAGUCCCGAACGGAACG, the yeast fitness was 0.542.
With GUUGCGUUGGUGUAAUGGUAACGCGUCUGCCUCCUAAGGAGAAGACUGCGGGUUCGAGUCCCCUAUGGAACG, the yeast fitness is at most 0.5.
As for GUUGCGUUGGAGUAAUGGCAACCCGUCUCCCUCCUAAGGAGAAGACCGCGGGUUCGAGUCCCGUACGGAUCG, the yeast fitness is at most 0.5.
For the variant GUUGCGUUGGCGUAAUGGUAACGCGUCUGCCUCCUAUGGAGAAGACUGAGGGUUCGACUCCCGUACGGAACG, the yeast fitness was 0.502.
With GUUGCGUUGGCGUAAUGGUAACGCGUAUCCCUCCUAAGGAGAAGAUUGCGGGUUCGAGUCCCGUACGGAACG, the yeast fitness worked out at 0.539.
As to GUUGUGUUGGCGUAAUGGUAACGCGUCUCCCUCCUAAGGAGAAGACUGCGGGUUCGAAUCCCGUACGGACCG, the yeast fitness is at most 0.5.
Turning to GUUGCGUUGGCGUAAUGGUAACGUGUCUCCCUCCUAAGGAGAAGACUGCGGGUUCGAGUCCCGUACGGAACG, the yeast fitness was 0.993.
For GUUGCGUUGGCGUAAUGGUAAGGCGUCUCCCUCCUAAGGAGAUGACUGCGGGUUCGCGCCCCGUACGGAACG the value was at most 0.5; for GUUGCGUUGGAGUAAUGGUAACGCGUCUUCCUUCUAAGGAGAAGACUGCGGGUCCGAGUCCCGUACGGAACG, at most 0.5; for GUUGUGUUGGCGUAAUGGUAACGCGUCUCCCUCCUAAGAAGAACACUGCGGGUUCGAGUCCCGUACGGAACG, at most 0.5.
In the case of GUUGCGUUGGCGUAAUGGUAACGUGUCUCCCUCCUAAGGGGAAGACUGCGGGUUCGAGUCCCGUACGGAACG, the yeast fitness was at most 0.5.
Consider GUUGCGUUGGCGUAAUGGUAACGCGUGUCCCUCCUAAGGAGAAGACUGCGGGUUCGAGUCCCGUACGGAACG, for which the yeast fitness is 0.816.
For the variant GUUGCGUUGGCGUAAUGGUAAGGUGUCUCCCUCCUAAGGAAAAGACUGCGGGUUCGAGUCCCGUACUGAACG, the yeast fitness was at most 0.5.
Consider GUUGCGUUGGCGUAAUGGUAACGAGUCUCCCUCAUAAGGAGAAGACUGCGGGUUCGAGUCCCGUAAGGAACG, for which the yeast fitness is at most 0.5.
Consider GUUGCGUUGGCGUAAUGGUAACGCGUCUGCCUCCUCUAGCGAAGGCUGCGAGUUCGAGUCCCGUACGGAACG, for which the yeast fitness is at most 0.5.
As for GUUGCGUUGGUGUAAUGGUAACGCGUCGCCCUCCUAAGGAGAAGCCUGCGGGAUCGAGUCCCCUACGGAACG, the yeast fitness is 0.559.
For GUUGCGUUGGCGUAAUGGUAAGGCGUCUCCCUCCUAAGGAGAAGACUGCGGGUUCGAGUCCCGUACCGAACG, the yeast fitness stood at 0.528.
For GUUGUGUUGGCGUAAUGGUAACGCGUGUCCCUCAUAAGGAGAAGACUGCGGGUUCGAGUCCCGUACGGAACG, the yeast fitness was at most 0.5.
For GUUGCGUUGGGGUAAUGGUAACGCGUCUCCCUCCUAAGGAGAAGACUGCGGGUUUGAGUCCCAUACGGAACG, the yeast fitness is at most 0.5.
As to GUUGCGUUGGCGUAAUGGUAACGCGUCUGCCUCCUAAGGAGAAGACUGCGGGUUCGAGUACCGUACCGAACG, the yeast fitness is 0.564.
Turning to GUUGCGUUGGAGUAAUGGCAACCCGUCUCCCUCCUAAGGAGAAGACCGCGGGUUCGAGUCCCGUACGGAACG, the yeast fitness was found to be 0.663.
GUUGCGUUGGAGUAAUGGUAACGCGUCUCCCUCCAAAGGAGAAGGCUGUGGGUUCGAGGCCCGUACUGAACG: the yeast fitness is at most 0.5.
Take GUUGCGUUGGCGUAAUGGUAAGGUGUCUCCCUCCUAAGGAAAAGACUGCGGGUUCGUGUCCCGUAAGGAACG: the yeast fitness is at most 0.5.
With GUUGCGUUGGCGUAAUGGUAACGCGUCUGCCUCCUAAGGAGAAGACUGUGGGUUCGAGUGCCGUACGGAACG, the yeast fitness is at most 0.5.
In the case of GUUGCGUUGGUGUAAUGGUAACGCGUCUCCCUCCUAAGGCGAAGACUGCGGGUUCGUGUCCCGUACGGAACG, the yeast fitness was determined as 0.623.
On to GUUGUGUUGGCGUAAUGGUAACGCGUCUCCCUCCUAAGGAGAAGACUGCGAGCUCGAGUCCUGUACGGAACG, for which the yeast fitness is at most 0.5.
As for GUUGCGUUGGCGUAAUGGUAACGCGUGUCCCUCGUAAGGAGAAGACUGCGAGUUCGAGUCCCGUACGGAACG, the yeast fitness is at most 0.5.
Turning to GUUGCGUUGGGGAAAUGGUAACGCGUCUCCCUCCUAAGGAGAAGACUGCGGGUUCGAGGCGCGUACGGAACG, the yeast fitness is at most 0.5.
Under GUUGCGUUGGCGUAAUGGUAACGCGUCUGCCUCCUAAGGAGAAGACUGCGGGUUCGAGUCCCGUAUGGAACG stands 0.588; under GUUGCGUUGGGGUAAUGGUAACGCGUCUCCCUCCUAAGGAGAAGACUGCGGGUUUGAGUCACGUACGGAACG, 0.567; under GUUGCGUUGGCGUAAUGGUAACGCGUAUCCCUCCUAAGGAGAAGAUUGCGGGUUCGACUCCCGUACGGACCG, at most 0.5.
In the case of GUUGUGUUGGCGUAAUGGUAACGCGUCUCCCUCCUAAGGAGAAGACUGCGGGUUUGAGUCCCGUACGGAACG, the yeast fitness was determined as 0.544.
Under GUUGCGUUGGCGUAAUGGUAACGGGUCUCCCUCUUAAGGAGAAGACACCGGGUUCGAGUUCCGUACGGAACG stands 0.521; under GUUGCGUUGGCGUAAUGGUAACGCGUUUCCCUCCUAAGGACAAGACUGCGGGUUCGAGUCCCGAACAGAACG, at most 0.5; under GUUGCGUUGGCGUAAUGGUAACGUGUCUCCCUCCUAAGGAGAUGACUGCGGGUUCGAGUCCCGUACGGAACG, 0.65.
GUUGCGUUGGGGUAAUGGUAACGCGUCUCCCUCUUAAAGAGAACACUGCGGGUUCGAGUCCCGUACGGAACG: the yeast fitness was at most 0.5.
GUUGUGUUGGCGUAAUGGUAACGCGUCUCCGUCCUAAGGAAACGACUGCGCGUUCGAGUCCCGUACGGAACG: the yeast fitness turned out to be 0.606.
As to GUUGCGUUGGUGUAAUGGUAACGCGUCUUCCUCCUAAGGAGAAGUCUGCGGGUUCGAGUCCCGUACGGAACG, the yeast fitness is at most 0.5.
For GUUGUGUUGGCGUAAAGGUAACGCGUCUCCCUCAUAAGGAGAAGACUGCGGGUUCGAGUCCCGUAAGGAACG the value was at most 0.5; for GUUGCGUUGGCGUAAUGGUAAGGCGUCUCCCUCCUAAGGAGAAGACUGCGGCUUCGAGUCCCGUACGCAACG, 0.575; for GUUGUGUUGGCGUAAUGGUAACGCGUCUCCCUCCUAAGGAGAAGACUGAGGGUUCAAGUCCCCUACGGAACG, at most 0.5.
Turning to GUUGCGUUGGGGUAAUGGUAACGCGUCUCCCUCCUAAGGACAAGACUGCGGGUUCGAGGCCCGUACGGAGCG, the yeast fitness was at most 0.5.
As for GUUGCGUUGGCGUAAUGGUAACGAGUCUCCCUCAGAAGGAGAAGACUGAGGGUUCGAGUCCGGUACGGAACG, the yeast fitness was at most 0.5.
As for GUUGCGUUGGGGUAAUGGUAACGCGUCUCCCUCCUAAGGAGAAGACUGUGGGUUCGAGUUCCGUACGGAACG, the yeast fitness was at most 0.5.
Under GUUGCGUUGGCGUAAUGGUAACGAGUCUCCCUCCUAAGGAGUAGACAGCGGGUUCGAGUGCCGUACGGAACG stands 0.62; under GUUGCGUUGGGGUAAUGGUAACGCGACUCCCUCCUAAGGAGAAGACUGCGGGUUCGAGUCCCGUACGGAACG, at most 0.5; under GUUGCGUUGGCGUAAUGGUAACGAGUCUCCCUCCUAAGGAGAAGAUUGCGGGUUCGAGUCCCGUACGGAACG, 0.608.
For GUUGCGUUGGGGUAAUGGUAACGCGUCUCCCUCCUAAGGAGAAGACUGCGGGUUCGAGUCCCGAACGGAACG, the yeast fitness is at most 0.5.
As for GUUGCGUUGGCGUAAUGGUAACGCGUCUGCCUCCUCUGGCGAAGGCUGCGAGUUCGAGUCCCGUACGGAUCG, the yeast fitness was at most 0.5.

The values are drawn from the RNAGym collection of RNA variant scans (doi:10.1126/science.aae0568).
